Tests used:
[1] = system: Enterococcus faecium; experiment: Bactericidal activity against vancomycin-resistant Enterococcus faecium clinical isolate 17301 after 24 hrs by two-fold serial dilution method; format: functional; conditions: isolate 17301, 24 h
[2] = system: Enterococcus faecium; experiment: Bactericidal activity against vancomycin-resistant Enterococcus faecium clinical isolate 7/27 after 24 hrs by two-fold serial dilution method; format: functional; conditions: isolate 7/27, 24 h
[3] = system: Enterococcus faecium; experiment: Bactericidal activity against vancomycin-resistant Enterococcus faecium clinical isolate 23/240 after 24 hrs by two-fold serial dilution method; format: functional; conditions: isolate 23/240, 24 h
[4] = system: Enterococcus faecium; experiment: Bactericidal activity against vancomycin-resistant Enterococcus faecium clinical isolate 28/211 after 24 hrs by two-fold serial dilution method; format: functional; conditions: isolate 28/211, 24 h
[5] = system: Enterococcus faecium; experiment: Bactericidal activity against vancomycin-resistant Enterococcus faecium clinical isolate 14643 after 24 hrs by two-fold serial dilution method; format: functional; conditions: isolate 14643, 24 h
[6] = system: Enterococcus faecium; experiment: Bactericidal activity against vancomycin-resistant Enterococcus faecium clinical isolate 5396 after 24 hrs by two-fold serial dilution method; format: functional; conditions: isolate 5396, 24 h
[7] = system: Enterococcus faecium; experiment: Bactericidal activity against vancomycin-resistant Enterococcus faecium clinical isolate 31386 after 24 hrs by two-fold serial dilution method; format: functional; conditions: isolate 31386, 24 h
[8] = system: Enterococcus faecium; experiment: Bactericidal activity against vancomycin-resistant Enterococcus faecium clinical isolate […] after 24 hrs by two-fold serial dilution method; format: functional; conditions: isolate 27/1691, 24 h
[9] = system: Enterococcus faecium; experiment: Bactericidal activity against vancomycin-resistant Enterococcus faecium clinical isolate 29/203 after 24 hrs by two-fold serial dilution method; format: functional; conditions: isolate 29/203, 24 h
[10] = system: Enterococcus faecium; experiment: Bactericidal activity against vancomycin-resistant Enterococcus faecium clinical isolate 16475 after 24 hrs by two-fold serial dilution method; format: functional; conditions: isolate 16475, 24 h
[11] = system: Enterococcus faecium; experiment: Bactericidal activity against vancomycin-resistant Enterococcus faecium clinical isolate 5484 after 24 hrs by two-fold serial dilution method; format: functional; conditions: isolate 5484, 24 h
[12] = system: Enterococcus faecium; experiment: Bactericidal activity against vancomycin-resistant Enterococcus faecium clinical isolate 6/22 after 24 hrs by two-fold serial dilution method; format: functional; conditions: isolate 6/22, 24 h
[13] = system: Enterococcus; experiment: Bactericidal activity against vancomycin-resistant Enterococcus ATCC 29212 assessed as log reduction at 2 times MIC after 60 to 120 mins by serial dilution method; format: functional
In short: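 Time-kill assay: enterococci exposed to peptide at 2× MIC, with viable counts read as log10 CFU/mL over a 60–120 min exposure. Run on ATCC 29212 and a clinical isolate.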

[14] = Hemolytic activity against human RBC at 5 times MIC after 1 hr by spectrophotometry; format: ADME, cell-based, Erythrocyte; conditions: red blood cells, read-out: Activity
[15] = Hemolytic activity against human RBC at MIC after 1 hr by spectrophotometry; format: ADME, cell-based; conditions: erythrocyte
[16] = system: HEK293; experiment: Cytotoxicity against HEK293 cells at 100 to 400 uM after 48 to 72 hrs by MTT assay; format: cell-based; conditions: human, hek293, 400 µM
[17] = system: Enterococcus; experiment: Antibacterial activity against vancomycin-resistant Enterococcus ATCC 51299 after 18 to 20 hrs by checkerboard titration method in presence of vancomycin; format: functional
[18] = system: Enterococcus; experiment: Antibacterial activity against vancomycin-resistant Enterococcus clinical isolate after 18 to 20 hrs by checkerboard titration method in presence of linezolid; format: functional
[19] = system: Enterococcus; experiment: Antibacterial activity against Enterococcus infected in Wistar albino rat assessed as reduction in cell count at MIC, iv after 1 hr relative to control; format: functional; design: scale not given: the % may be the effect or the level left
In short: (§1)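 Female Wistar albino rats, 40−45 days old, 125−150 g, 5 groups of 3. Enterococci were grown to log phase in MH broth, centrifuged at 1000g for 15 min, and diluted in PBS to 4 × 10^6 CFU/mL. Rats were inoculated i.v. and treated i.v. 1 h later with 12.5, 25 or 37.5 mg/kg peptide, PBS vehicle, or linezolid 25 mg/kg. Tail-vein blood taken 1 h post-treatment was plated on blood agar, incubated overnight at 37 °C, and colonies counted.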

[20] = system: Enterococcus; experiment: Antibacterial activity against Enterococcus infected in Wistar albino rat assessed as reduction in cell count at 2 times MIC, iv after 1 hr relative to control; format: functional; design: scale not given: the % may be the effect or the level left; in short: as §1
[21] = system: Enterococcus; experiment: Antibacterial activity against Enterococcus infected in Wistar albino rat assessed as reduction in cell count at 3 times MIC, iv after 1 hr relative to control; format: functional; design: scale not given: the % may be the effect or the level left; in short: as §1
[22] = system: Enterococcus; experiment: Antibacterial activity against Enterococcus infected in iv dosed Wistar albino rat assessed as reduction in cell count after 1 hr relative to control; format: functional, organism-based
In short: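 Female Wistar albino rats, 40−45 days old, 125−150 g, 5 groups of 3. Enterococci grown in MH broth to log phase, spun at 1000g for 15 min, diluted in PBS to 4 × 10^6 CFU/mL and inoculated i.v. Treatment i.v. 1 h later at 12.5, 25 or 37.5 mg/kg. Vehicle was 0.1 mL PBS i.v.; linezolid 25 mg/kg i.v. was the positive control. Tail-vein blood taken 1 h after treatment, plated on blood agar, incubated at 37 °C in ambient air overnight, and colonies counted.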

[23] = system: Enterococcus faecalis; experiment: Antibacterial activity against vancomycin-resistant Enterococcus faecalis clinical isolate 22626 after overnight incubation by two-fold serial dilution method; format: functional
[24] = system: Enterococcus faecalis; experiment: Antibacterial activity against vancomycin-resistant Enterococcus faecalis clinical isolate 7077 after overnight incubation by two-fold serial dilution method; format: functional
[25] = system: Enterococcus faecalis; experiment: Antibacterial activity against vancomycin-resistant Enterococcus faecalis clinical isolate 7079 after overnight incubation by two-fold serial dilution method; format: functional
[26] = system: Enterococcus faecalis; experiment: Antibacterial activity against vancomycin-resistant Enterococcus faecalis clinical isolate 5642 after overnight incubation by two-fold serial dilution method; format: functional
[27] = system: Enterococcus faecium; experiment: Antibacterial activity against vancomycin-resistant Enterococcus faecium clinical isolate 151495 after overnight incubation by two-fold serial dilution method; format: functional
[28] = system: Enterococcus faecium; experiment: Antibacterial activity against vancomycin-resistant Enterococcus faecium clinical isolate 14643 after overnight incubation by two-fold serial dilution method; format: functional
[29] = system: Enterococcus faecium; experiment: Antibacterial activity against vancomycin-resistant Enterococcus faecium clinical isolate 31176 after overnight incubation by two-fold serial dilution method; format: functional
[30] = system: Enterococcus faecium; experiment: Antibacterial activity against vancomycin-resistant Enterococcus faecium clinical isolate 31386 after overnight incubation by two-fold serial dilution method; format: functional
[31] = system: Enterococcus faecium; experiment: Antibacterial activity against vancomycin-resistant Enterococcus faecium clinical isolate 12875 after overnight incubation by two-fold serial dilution method; format: functional
[32] = system: Enterococcus faecium; experiment: Antibacterial activity against vancomycin-resistant Enterococcus faecium clinical isolate 30/48 after overnight incubation by two-fold serial dilution method; format: functional
[33] = system: Enterococcus faecium; experiment: Antibacterial activity against vancomycin-resistant Enterococcus faecium clinical isolate 16475 after overnight incubation by two-fold serial dilution method; format: functional
[34] = system: Enterococcus faecium; experiment: Antibacterial activity against vancomycin-resistant Enterococcus faecium clinical isolate 5484 after overnight incubation by two-fold serial dilution method; format: functional
[35] = system: Enterococcus faecium; experiment: Antibacterial activity against vancomycin-resistant Enterococcus faecium clinical isolate 18906 after overnight incubation by two-fold serial dilution method; format: functional
[36] = system: Enterococcus faecium; experiment: Antibacterial activity against vancomycin-resistant Enterococcus faecium clinical isolate 13246 after overnight incubation by two-fold serial dilution method; format: functional
[37] = system: Enterococcus faecalis; experiment: Bactericidal activity against vancomycin-resistant Enterococcus faecalis clinical isolate 22626 after 24 hrs by two-fold serial dilution method; format: functional; conditions: isolate 22626, 24 h
[38] = system: Enterococcus faecalis; experiment: Bactericidal activity against vancomycin-resistant Enterococcus faecalis clinical isolate 22/203 after 24 hrs by two-fold serial dilution method; format: functional; conditions: isolate 22/203, 24 h

## H-RWRLLLLKKH-OH
[1]
  MBC: 25 mg/L
[2]
  MBC: 25 mg/L
[3]
  MBC: 25 mg/L
[4]
  MBC: 25 mg/L
[5]
  MBC: 25 mg/L
[6]
  MBC: 25 mg/L
[7]
  MBC: 25 mg/L
[8]
  MBC: 25 mg/L
[9]
  MBC: 25 mg/L
[10]
  MBC: 25 mg/L
[11]
  MBC: 25 mg/L
[12]
  MBC: 25 mg/L
[13]
  MBC: 25 mg/L
[14]
  hemolysis at 1 h, 5 times MIC: < 5%
[15]
  Activity: Non-toxic
[16]
  Activity: Non-toxic
[17]
  fractional inhibitory concentration index (FICI): 0.06
[18]
  fractional inhibitory concentration index (FICI): 2
[19]
  Activity: 73%
[20]
  Activity: 76%
[21]
  Activity: 82%
[22]
  Activity: Dose-dependent effect
[23]
  MIC: 12.5 mg/L
[24]
  MIC: 12.5 mg/L
[25]
  MIC: 12.5 mg/L
[26]
  MIC: 12.5 mg/L
[27]
  MIC: 6.25 mg/L
[28]
  MIC: 6.25 mg/L
[29]
  MIC: 6.25 mg/L
[30]
  MIC: 6.25 mg/L
[31]
  MIC: 12.5 mg/L
[32]
  MIC: 12.5 mg/L
[33]
  MIC: 12.5 mg/L
[34]
  MIC: 12.5 mg/L
[35]
  MIC: 12.5 mg/L
[36]
  MIC: 12.5 mg/L
[37]
  MBC: 25 mg/L
[38]
  MBC: 25 mg/L

Reference: ChEMBL document CHEMBL3352237, “Synthesis and biological evaluation of novel peptide BF2 as an antibacterial agent against clinical isolates of vancomycin-resistant enterococci” (J Med Chem, 2014)
